ChEMBL document CHEMBL4043182, “On the synthesis of quinone-based BODIPY hybrids: New insights on antitumor activity and mechanism of action in cancer cells” (Bioorg Med Chem Lett, 2017)
Activity calls are given as the source filed them. The rule behind the calls is not given here.

Assays:
MDA-MB-435 = assay: Antiproliferative activity against human MDA-MB-435 cells after 72 hrs by MTT assay; assay type: functional, cell-based; settings: MDA-MB-435, 72 h
Outline: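 MTT reduction: cancer lines plated at 0.7×10^5 to 0.3×10^6 cells/well, V79 and L929 fibroblasts at 0.5×10^5 cells/well. Compounds in DMSO (0.1%) were given for 24 h at 0.04–40.92 µM or 72 h at 0.04–8.19 µM. Fresh medium with 0.5 mg/mL MTT was added for 3 h, then formazan was dissolved in DMSO and read at 595 nm as % of control. IC50 came from nonlinear regression with 95% CI. Doxorubicin (0.001–1.06 µM) was the positive control. Triplicate, ≥3 repeats.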

[1] = Selective index, ratio of IC50 for chinese hamster V79 cells to IC50 for human MDA-MB-435 cells
Outline: (§1)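 Selectivity index is the ratio of the IC50 in a non-cancer murine line (V79 or L929) to the IC50 in the cancer line. […] MTT was 0.5 mg/mL for 3 h, formazan dissolved in DMSO and read at 595 nm as % of control. IC50s were derived by nonlinear regression; triplicate, at least three repeats.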

PC-3 [2] = assay: Induction of oxidative stress in human PC3 cells assessed as total GSSG levels at 5 uM treated 24 hrs post NAC addition measured after 24 hrs by spectrophotometric analysis (reference value: 1.11 +/- 0.12 microg/mg); assay type: functional
Outline: (§2)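 Cells were pretreated 24 h with 5 mM NAC, then exposed 24 h to test compound at 5 µM. Controls received 0.1% DMSO. Extracts were prepared by sonication and HClO4 precipitation, then neutralized with KOH. Total glutathione was read by DTNB/glutathione reductase/NADPH rate at 412 nm. GSSG was measured after 4-vinylpyridine (0.1%, 1 h, RT) and GSH derived by difference. Values are normalized to protein, triplicates, three independent runs.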

HCT-116 [3] = assay: Induction of lipid peroxidation in human HCT116 cells assessed as increase in MDA levels at 2.5 to 10 uM after 24 hrs in absence of NAC by TBARS assay; assay type: functional, cell-based
Outline: (§3)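 TBARS: cells were exposed 24 h, with or without 24 h prior 5 mM NAC, and lysed in Tris-HCl. Lysate was heated with TCA/0.25 M HCl and 6.7 mg/mL TBA for 15 min at 100 °C, centrifuged, and read at 532 nm. Hydrolyzed tetramethoxypropane served as standard, with values normalized to protein. H2O2 (10 µM) was the positive control. Three independent experiments in triplicate; ANOVA/Tukey.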

HCT-116 [4] = assay: Induction of oxidative stress in human HCT116 cells assessed as total GSH levels at 5 uM treated 24 hrs post NAC addition measured after 24 hrs by spectrophotometric analysis (reference value: 3.74 +/- 0.55 microg/mg); assay type: functional
[5] = Selectivity index, ratio of IC50 for mouse L929 cells to IC50 for human PC3 cells; assay type: functional; outline: as §1
[6] = Selective index, ratio of IC50 for mouse L929 cells to IC50 for human MDA-MB-435 cells; outline: as §1
[7] = Selective index, ratio of IC50 for mouse L929 cells to IC50 for human HCT116 cells; outline: as §1
HCT-116 [8] = assay: Induction of oxidative stress in human HCT116 cells assessed as GSH to GSSG ratio at 5 uM treated 24 hrs post NAC addition measured after 24 hrs by spectrophotometric analysis (reference value: 3.09 +/- 0.33 microg/mg); assay type: functional
L929 [9] = assay: Induction of oxidative stress in mouse L929 cells assessed as total GSSG levels at 5 uM treated 24 hrs post NAC addition measured after 24 hrs by spectrophotometric analysis (reference value: 1.05 +/- 0.33 microg/mg); assay type: cell-based; settings: l929, 24 h
SF-295 [10] = assay: Induction of lipid peroxidation in human SF295 cells assessed as increase in MDA levels at 2.5 to 10 uM after 24 hrs in absence of NAC by TBARS assay; assay type: functional, cell-based; outline: as §3
L929 [11] = assay: Induction of oxidative stress in mouse L929 cells assessed as total GSH levels at 5 uM treated 24 hrs post NAC addition measured after 24 hrs by spectrophotometric analysis (reference value: 3.76 +/- 0.51 microg/mg); assay type: cell-based; settings: l929, 24 h
SF-295 [12] = assay: Geno-toxicity in human SF295 cells assessed as induction of DNA damage at 2.5 to 10 uM after 24 hrs in absence of NAC by alkaline comet assay; assay type: functional, cell-based
Outline: (§4)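 Alkaline comet assay after 24 h at 2.5, 5 and 10 µM, with or without 24 h pretreatment with 5 mM NAC. Cells were trypsinized and embedded in 0.75% low-melting agarose, then lysed at pH 10, 4 °C, ≥1 h. DNA was unwound 20 min at pH >13 and electrophoresed 20 min at 25 V, 300 mA (0.86 V/cm), then stained with ethidium bromide. 100 cells (2 slides) were scored in classes 0–4 for a damage index. Mean ± SEM, three independent experiments in triplicate.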

PC-3 [13] = assay: Induction of oxidative stress in human PC3 cells assessed as total GSSG levels at 5 uM after 24 hrs by spectrophotometric analysis (reference value: 1.11 +/- 0.12 microg/mg); assay type: functional
HCT-116 [14] = assay: Induction of oxidative stress in human HCT116 cells assessed as total GSSG levels at 5 uM treated 24 hrs post NAC addition measured after 24 hrs by spectrophotometric analysis (reference value: 1.19 +/- 0.37 microg/mg); assay type: functional
[15] = Selectivity index, ratio of IC50 for mouse L929 cells to IC50 for human SF295 cells; assay type: functional; outline: as §1
L929 [16] = assay: Induction of oxidative stress in mouse L929 cells assessed as total intracellular thiol levels at 5 uM treated 24 hrs post NAC addition measured after 24 hrs by spectrophotometric analysis (reference value: 4.87 +/- 0.25 microg/mg); assay type: cell-based; settings: l929, 24 h
SF-295 [17] = assay: Induction of oxidative stress in human SF295 cells assessed as total intracellular thiol levels at 5 uM treated 24 hrs post NAC addition measured after 24 hrs by spectrophotometric analysis (reference value: 4.51 +/- 0.83 microg/mg); assay type: functional; outline: as §2
L929 [18] = assay: Induction of lipid peroxidation in mouse L929 cells assessed as increase in MDA levels at 2.5 to 10 uM after 24 hrs in absence of NAC by TBARS assay; assay type: cell-based; settings: l929, 24 h; outline: as §3
SF-295 [19] = assay: Induction of oxidative stress in human SF295 cells assessed as total intracellular thiol levels at 5 uM after 24 hrs by spectrophotometric analysis (reference value: 4.51 +/- 0.83 microg/mg); assay type: functional
L929 [20] = assay: Geno-toxicity in mouse L929 cells assessed as induction of DNA damage at 2.5 to 10 uM treated 24 hrs post NAC addition measured after 24 hrs by alkaline comet assay; assay type: cell-based; settings: l929, 24 h; outline: as §4
HCT-116 [21] = assay: Cytotoxicity against human HCT116 cells after 24 hrs in absence of GSH-OEt by MTT assay; assay type: functional, cell-based; settings: HCT-116, 24 h
Outline: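 24 h MTT exposure (0.04–40.92 µM in 0.1% DMSO), with or without co-treatment with GSH ethyl ester (15 mM) to gauge the ROS contribution. MTT was 0.5 mg/mL for 3 h, with formazan dissolved in DMSO and absorbance at 595 nm expressed as % of control. Triplicate, repeated at least three times.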

## CC1(C)OC2=C(C(=O)C(=O)c3ccccc32)C1n1cc(CNC2=[N+]3C(=C(c4ccccc4)c4ccc(Cl)n4[B-]3(F)F)C=C2)nn1 (configuration not stated)
MDA-MB-435
  IC50: 0.81 µM
[1]
  Ratio IC50: 0.8
PC-3 [2]
  Activity: 1.07 µg/mg
HCT-116 [3]
  Activity: Active
HCT-116 [4]
  Activity: 3.71 µg/mg
[5]
  Ratio IC50: 2.4
[6]
  Ratio IC50: 1.1
[7]
  Ratio IC50: 3
HCT-116 [8]
  Activity: 2.63 µg/mg
L929 [9]
  Activity: 1.24 µg/mg
SF-295 [10]
  Activity: Active
L929 [11]
  Activity: 3.89 µg/mg
SF-295 [12]
  Activity: Active
PC-3 [13]
  Activity: 2.16 µg/mg
HCT-116 [14]
  Activity: 1.38 µg/mg
[15]
  Ratio IC50: 3
L929 [16]
  Activity: 5.21 µg/mg
SF-295 [17]
  Activity: 4.72 µg/mg
L929 [18]
  Activity: Toxic
SF-295 [19]
  Activity: 3.44 µg/mg
L929 [20]
  Activity: Toxic
HCT-116 [21]
  IC50: 5.28 µM
